≈ marks a conversion by molar mass, not a printed value.
Key:
Format in all cases: functional
[1] = system: Trichophyton benhamiae; experiment: In vitro antifungal activity against Trichophyton asteroides
How it was run: (§1)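 Broth microdilution MIC in Sabouraud's glucose broth; final inocula 1 × 10^5 cells/mL (yeast) or 1 × 10^5 conidia/mL (mold and dermatophyte).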

[2] = system: Aspergillus fumigatus; experiment: In vitro antifungal activity against Aspergillus fumigatus; how it was run: as §1
[3] = system: Candida albicans; experiment: In vitro antifungal activity against Candida albicans; how it was run: as §1
[4] = system: Candida albicans; experiment: Minimum effective concentration for inhibition of pseudomycelium formation in Candida albicans; conditions: for minimal effective concentration: Candida albicans, read-out: MEC
How it was run: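 C. albicans KE-2 (clinical isolate) at a final 1 × 10^6 yeast cells/mL in EMEM with 20% calf serum; compounds diluted by the same microtiter system as for MICs. After incubation, wells were Giemsa-stained (5% in phosphate buffer) and read by microscope. MEC is the lowest concentration preventing typical pseudomycelium formation.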

[5] = Trichophyton benhamiae, read-out: MIC
[6] = Aspergillus fumigatus, read-out: MIC
[7] = Candida albicans, read-out: MIC

SMILES	MIC [1, 5] [µg/mL]	MIC [2, 6] [µg/mL]	MIC [3, 7] [µg/mL]	minimal effective concentration [4] [µg/mL]	MIC [1] [µg/mL]	MEC [4] [µg/mL]	MIC [2] [µg/mL]	MIC [3] [µg/mL]
O=S1O[C@H](c2ccc(Cl)cc2)[C@@](Cn2cncn2)(c2ccc(Cl)cc2Cl)O1 (some centres not stated)	0.1 (≈ 0.225 µM)	25 (≈ 56.2 µM)	50 (≈ 112 µM)	0.16				
O=C(c1ccc(Cl)cc1)C(O)(Cn1cnnc1)c1ccc(Cl)cc1 (configuration not stated)	50 (≈ 138 µM)	> 100	> 100	> 20				
Clc1ccc([C@H]2OCO[C@]2(Cn2cncn2)c2ccc(Cl)cc2Cl)cc1	0.1 (≈ 0.243 µM)	0.2 (≈ 0.487 µM)	50 (≈ 122 µM)	0.02				
COc1ccccc1C(O)C(O)(Cn1cncn1)c1ccccc1OC (configuration not stated)	3.1 (≈ 8.72 µM)	> 100	> 100	10				
O=C(c1ccc(Cl)cc1)C(O)(Cn1cncn1)c1ccccc1Cl (configuration not stated)	0.8 (≈ 2.21 µM)	> 100	> 100	10				
O=C(c1ccc(Cl)cc1Cl)C(O)(Cn1cnnc1)c1ccc(Cl)cc1Cl (configuration not stated)	25 (≈ 58 µM)	> 100	> 100	> 20				
O=C1O[C@H](c2ccccc2)[C@@](Cn2ccnc2)(c2ccc(Cl)cc2Cl)O1	0.1 (≈ 0.257 µM)	20 (≈ 51.4 µM)	100 (≈ 257 µM)	0.16				
O=C(c1ccc(Cl)cc1)C(O)(Cn1ccnc1)c1ccc(Cl)cc1 (configuration not stated)	0.1 (≈ 0.277 µM)	> 100	> 100	20				
COc1ccc(C(O)C(O)(Cn2cncn2)c2ccc(OC)cc2)cc1 (configuration not stated)	25 (≈ 70.3 µM)	> 100	> 100	> 20				
CC(C)C(O)(Cn1cncn1)C(=O)c1ccc(Cl)cc1 (configuration not stated)	0.2 (≈ 0.681 µM)	100 (≈ 340 µM)	> 100	0.63				
CC(O)(c1ccc(Cl)cc1)C(O)(Cn1ccnc1)c1ccc(F)cc1 (configuration not stated)	1.6 (≈ 4.43 µM)	> 100	> 100	10				
OC(c1ccc(Cl)cc1Cl)C(O)(Cn1cncn1)c1ccc(F)cc1 (configuration not stated)	0.1 (≈ 0.262 µM)	> 100	> 100	0.31				
O=C(c1ccc(Cl)cc1Cl)C(O)(Cc1ccccc1)Cn1cncn1 (configuration not stated)	1.6 (≈ 4.25 µM)	> 100	> 100	5				
O=C1O[C@H](c2ccc(Cl)cc2)[C@](Cn2cncn2)(c2ccc(Cl)cc2Cl)O1 (relative stereo)		> 100	> 100		25 (≈ 58.9 µM)	>20		
OC(c1ccc(Cl)cc1)C(O)(Cn1cncn1)c1ccc(Cl)cc1 (stereo in doubt; 89)		> 100	50 (≈ 137 µM)		12.5 (≈ 34.3 µM)	20		
CC(C)C(O)C(O)(Cn1cncn1)c1ccc(Cl)cc1 (stereo in doubt; 100)		> 100	> 100		0.8 (≈ 2.7 µM)	0.16		
OC(c1ccc(F)cc1)C(O)(Cn1cncn1)c1ccc(Cl)cc1 (stereo in doubt; 103)		> 100	> 100		0.8 (≈ 2.3 µM)	0.31		
OC(c1ccc(F)cc1)C(O)(Cn1cncn1)c1ccc(Cl)cc1Cl (stereo in doubt; 105)					25 (≈ 65.4 µM)	5	>100	>100
CCCC(O)C(O)(Cn1cncn1)c1ccc(Cl)cc1 (stereo in doubt; 107)		> 100	> 100	0.16	6.3 (≈ 21.3 µM)			

SMILES	MIC [1, 5] [µg/mL]	MIC [2, 6] [µg/mL]	MIC [3, 7] [µg/mL]	minimal effective concentration [4] [µg/mL]	MIC [1] [µg/mL]	MEC [4] [µg/mL]	MIC [2] [µg/mL]	MIC [3] [µg/mL]
OC(c1ccc(Cl)cc1)C(O)(Cn1cncn1)c1ccc(Cl)cc1Cl (stereo in doubt; 108)			> 100		0.1 (≈ 0.251 µM)	0.04	25 (≈ 62.7 µM)	
OC(c1ccc(Cl)cc1)C(O)(Cn1cncn1)c1ccc(Cl)cc1Cl (stereo in doubt; 109)					12.5 (≈ 31.4 µM)	20	>100	100 (≈ 251 µM)
O=C1O[C@H](c2ccc(Cl)cc2)[C@@](Cn2cncn2)(c2ccc(Cl)cc2Cl)O1 (stereo in doubt; 115)	0.2 (≈ 0.471 µM)	> 100	> 100	0.04				
CC(O)(c1ccc(F)cc1)C(O)(Cn1cncn1)c1ccc(F)cc1 (stereo in doubt; 161)	0.2 (≈ 0.579 µM)		> 100			2.5	100 (≈ 290 µM)	
CC(O)(c1ccc(F)cc1)C(O)(Cn1cncn1)c1ccc(Cl)cc1 (stereo in doubt; 163)	0.2 (≈ 0.553 µM)	> 100	100 (≈ 276 µM)			0.63		
OC(Cn1cncn1)(c1ccc(F)cc1)C(O)(c1ccccc1)c1ccc(F)cc1 (stereo in doubt; 165)		> 100	> 100	> 20	25 (≈ 61.4 µM)			
CC(O)(c1ccccc1)C(O)(Cn1cncn1)c1ccc(Cl)cc1Cl (stereo in doubt; 166)	0.1 (≈ 0.264 µM)	12.5 (≈ 33 µM)	> 100	0.04				
CC(O)(c1ccccc1)C(O)(Cn1cncn1)c1ccc(Cl)cc1Cl (stereo in doubt; 167)					0.1 (≈ 0.264 µM)	0.08	25 (≈ 66.1 µM)	50 (≈ 132 µM)
CC(C)C(C)(O)C(O)(Cn1cncn1)c1ccc(Cl)cc1Cl (stereo in doubt; 169)	0.1 (≈ 0.29 µM)	50 (≈ 145 µM)	> 100	0.08				
CCC(O)(c1ccc(F)cc1)C(O)(Cn1cncn1)c1ccc(Cl)cc1 (stereo in doubt; 171)	0.1 (≈ 0.266 µM)		> 100			0.16	>100	
CC(O)(c1ccc(F)cc1)C(O)(Cn1cncn1)c1ccc(Cl)cc1Cl (stereo in doubt; 173)	0.1 (≈ 0.252 µM)	25 (≈ 63.1 µM)	> 100	0.31				
CC(O)(c1ccc(F)cc1)C(O)(Cn1cncn1)c1ccc(Cl)cc1Cl (stereo in doubt; 174)					0.1 (≈ 0.252 µM)	0.31	50 (≈ 126 µM)	100 (≈ 252 µM)
CC(O)(c1ccc(Cl)cc1)C(O)(Cn1cncn1)c1ccc(Cl)cc1Cl (stereo in doubt; 175)	0.1 (≈ 0.242 µM)	25 (≈ 60.6 µM)	> 100			0.31		
CC(O)(c1ccc(Cl)cc1)C(O)(Cn1cncn1)c1ccc(Cl)cc1Cl (stereo in doubt; 176)					0.1 (≈ 0.242 µM)	0.63	50 (≈ 121 µM)	50 (≈ 121 µM)
CC(O)(c1ccc(F)cc1)C(O)(Cn1cncn1)c1ccccc1Cl (stereo in doubt; 182)	0.1 (≈ 0.276 µM)	12.5 (≈ 34.5 µM)	> 100	2.5				
CCCCC(O)(c1ccc(F)cc1)C(O)(Cn1cncn1)c1ccccc1Cl (stereo in doubt; 189)	0.4 (≈ 0.99 µM)	50 (≈ 124 µM)	> 100			20		
CCCCC(O)(Cn1cncn1)C(C)(O)c1ccc(Cl)cc1 (stereo in doubt; 191)	0.6 (≈ 1.85 µM)	> 100	> 100	1.25				
CC(O)(c1ccc(Cl)cc1)C(O)(Cn1cncn1)c1ccc(Cl)cc1 (stereo in doubt; 193)					0.1 (≈ 0.264 µM)	0.36	50 (≈ 132 µM)	100 (≈ 264 µM)
CC(O)(c1ccc(Cl)cc1)C(O)(Cn1cncn1)c1ccc(Cl)cc1 (stereo in doubt; 194)		> 100	50 (≈ 132 µM)		0.8 (≈ 2.11 µM)	2.5		

From ChEMBL document CHEMBL1123760, “Synthesis and oral antifungal activity of novel azolylpropanolones and related compounds” (1987)
